How the values were obtained:
ERO1α [1] = conditions: read-out: IC50 (ERO1α); cited from earlier work
ERO1α [2] = conditions: read-out: KD (ERO1α); cited from earlier work
[3] = system: lysine-specific demethylase 1; conditions: cited from earlier work
Mao-A = conditions: read-out: IC50 (Mao-A); cited from earlier work
Recombinant human ERO1α = target: T1, Recombinant human ERO1α (Homo sapiens, UniProt Q96HE7); assay: fluorescence-based ERO1α activity assay; format: biochemical; conditions: 0.01–1 μM FAD
T1 sequence (Q96HE7 24-468): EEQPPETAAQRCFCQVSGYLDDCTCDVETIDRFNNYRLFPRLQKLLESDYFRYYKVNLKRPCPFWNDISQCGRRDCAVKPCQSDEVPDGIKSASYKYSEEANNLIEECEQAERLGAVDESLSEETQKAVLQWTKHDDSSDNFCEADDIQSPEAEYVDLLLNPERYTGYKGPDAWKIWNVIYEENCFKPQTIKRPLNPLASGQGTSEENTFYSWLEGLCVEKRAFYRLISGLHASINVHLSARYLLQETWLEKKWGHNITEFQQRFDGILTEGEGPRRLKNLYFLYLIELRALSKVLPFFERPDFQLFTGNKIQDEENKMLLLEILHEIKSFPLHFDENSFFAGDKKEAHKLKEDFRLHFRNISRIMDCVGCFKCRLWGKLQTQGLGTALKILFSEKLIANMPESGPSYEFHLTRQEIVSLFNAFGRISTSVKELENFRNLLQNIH

C57BL/6 mice [4] = assay: FeCl3-induced carotid arterial thrombosis; format: in vivo, mouse; conditions: iv 5 μg/g BW; 7% or 10% FeCl3
In short: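 Male and female mice, 8–12 weeks, were anaesthetised with ip ketamine/xylazine. A 2 × 2 mm filter disc carrying 1.2 μL of 7 or 10% FeCl3 was placed on the carotid artery for 2 min. Flow was monitored by Doppler flow meter. TTO was the time from disc removal to stable occlusion (no flow for 5 min).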

C57BL/6 mice [5] = assay: Tail bleeding time and hemoglobin content; format: in vivo, mouse; conditions: iv 5 μg/g BW

Compound: CN(C)c1ccc(/C=C2\Oc3cc(O)ccc3C2=O)cc1 [Compound T151742]
- IC50 (ERO1α [1]): 8.7 µM
- Kd (ERO1α [2]): 31.4 µM
- binding to lysine-specific demethylase 1 [3]: does not bind
- IC50 (Mao-A): 1 µM

Compound: Cc1cc2nc3c(=O)[nH]c(=O)nc-3n(C[C@H](O)[C@H](O)[C@H](O)COP(=O)(O)OP(=O)(O)OC[C@H]3O[C@@H](n4cnc5c(N)ncnc54)[C@H](O)[C@@H]3O)c2cc1C [FAD, flavin adenine dinucleotide]
- effect of exogenous FAD on ERO1α activity (Recombinant human ERO1α): significantly increased ERO1α activity

Compound: eptifibatide
- time to occlusion (TTO) (C57BL/6 mice [4]): significantly prolonged TTO irrespective of the FeCl3 concentration
- tail bleeding times and blood loss (C57BL/6 mice [5]): markedly increased both

From paper PMC12393906 (Molecular Therapy, 2025)
